Published values pooled from the literature.
pEC50, pIC50: −log10 of the molar value. Values after ≈ are worked out from the molar mass of the structure shown.

N#CC(=Cc1ccccc1O)C1=NC(=O)C(=Cc2cn(-c3ccccc3)nc2-c2ccccc2)S1 — inhibition zone (Acinetobacter baumannii; microbial growth, well diffusion; 100000 µg/mL): 25 mm
CC(C)CN1C[C@H]2CC[C@@H]3[C@]4(C)COC(C)(C)O[C@@H]4CC[C@@]3(C)[C@@H]2C[C@@H]1C1=CCOC1=O — inhibition (unidentified human coronavirus; cytopathic effect; MRC5; 25 µM, 72 h): 28.6%
Nc1nc(N)c2ncn([C@H]3O[C@H](CO)[C@@H](F)[C@@H]3F)c2n1 — EC90 (Hepatitis C virus; viral replication, inhibitor; Huh-7; replicon): > 10 µM
Cc1c(NC(=O)CC2=NC(=O)CS2)c(=O)n(-c2ccccc2)n1C — inhibition zone (Acinetobacter baumannii; microbial growth, well diffusion; 100000 µg/mL): 26 mm
C[C@]1(CO)[C@H]2CC[C@@H]3CN(Cc4ccco4)[C@@H](C4=CCOC4=O)C[C@H]3[C@]2(C)CC[C@H]1O — inhibition (unidentified human coronavirus; cytopathic effect; MRC5; 25 µM, 72 h): -7.7%
C/C(O)=C1\C(=O)C(CC(C)C)N(C(=O)C=Cc2ccccc2)C1=O (stereo not shown) — MIC (Proteus mirabilis; microbial growth; ATCC25933): > 200 µg/mL
COC(=O)N[C@H](C(=O)N1CCC[C@H]1c1ncc(-c2ccc(-c3ccc(-c4cnc([C@@H]5CCCN5C(=O)[C@@H](NC(=O)OC)C(C)C)[nH]4)cc3)cc2)[nH]1)C(C)C — pEC50 (Hepatitis C virus; viral replication, inhibitor; GETYPE1A; replicon): 10.30
CC(=O)OC[C@@]1(C)[C@H]2CC[C@@H]3CN(Cc4ccccc4C)[C@@H](C4=CCOC4=O)C[C@H]3[C@]2(C)CC[C@H]1OC(C)=O — inhibition (unidentified human coronavirus; cytopathic effect; MRC5; 25 µM, 72 h): 71.4%
OC[C@H]1O[C@@H](n2cnc3c(NCc4ccccc4)nc(Cl)nc32)[C@@H](F)[C@@H]1F — EC90 (Hepatitis C virus; viral replication, inhibitor; Huh-7; replicon): 9.9 µM
Nc1nc(NS(=O)(=O)c2ccccc2)ncc1-c1nc2ccccc2s1 — IC50 (Enterovirus B; plaque formation; BGM, B4): 85 µg/mL
CCOC(=O)C=c1[nH]c(=O)c(=Cc2cn(-c3ccccc3)nc2-c2ccc(C)cc2)s1 — inhibition zone (Acinetobacter baumannii; microbial growth, well diffusion; 100000 µg/mL): 11 mm
Nc1nc(Cl)c2ncn([C@@H]3O[C@H](COC(=O)c4ccccc4)[C@@H](F)[C@@H]3F)c2n1 — EC90 (Hepatitis C virus; viral replication, inhibitor; Huh-7; replicon): 10 µM
N#CC(=Cc1ccc(Cl)cc1)C1=NC(=O)C(=Cc2cn(-c3ccccc3)nc2-c2ccccc2)S1 — inhibition zone (Acinetobacter baumannii; microbial growth, well diffusion; 100000 µg/mL): 20 mm
NC(=O)c1ncn([C@@H]2O[C@H](CO)[C@@H](O)[C@H]2O)n1 — pIC50 (Enterovirus B; cytopathic effect; Vero, B3 CVB3): 2.80
CC1(C)OC[C@@]2(C)[C@H]3CC[C@@H]4CN(Cc5ccc(F)c(Cl)c5)[C@@H](C5=CCOC5=O)C[C@H]4[C@]3(C)CC[C@H]2O1 — inhibition (unidentified human coronavirus; cytopathic effect; MRC5; 25 µM, 72 h): 51.6%
CC(C)[C@H](NC(=O)OCc1ccccc1)C(=O)N1CCC[C@H]1C(=O)Nc1cccc(C#CC#Cc2cccc(NC(=O)[C@@H]3CCCN3C(=O)[C@@H](NC(=O)OCc3ccccc3)C(C)C)c2)c1 — pEC50 (Hepatitis C virus; viral replication, inhibitor, luciferase; Huh-5-2, GETYPE1B; 72 h, replicon): < 5.00
Nc1nc2c(ncn2[C@@H]2O[C@H](CO)[C@@H](F)[C@@H]2F)c(=O)[nH]1 — pEC50 (Hepatitis C virus; viral replication, inhibitor; Huh-7; replicon): < 5.00
CCOC(=O)N[C@@H](C(=O)N1CCC[C@H]1C(=O)Nc1ccc(C#CC#Cc2ccc(NC(=O)[C@@H]3CCCN3C(=O)[C@H](NC(=O)OCC)C(C)C)cc2)cc1)C(C)C — pEC50 (Hepatitis C virus; viral replication, inhibitor, luciferase; Huh-5-2, GETYPE1B; 72 h, replicon): 6.57
Cc1ccc(-c2nn(-c3ccccc3)cc2C=c2sc(=CC#N)[nH]c2=O)cc1 — inhibition zone (Acinetobacter baumannii; microbial growth, well diffusion; 100000 µg/mL): 14 mm
O=C(OC[C@H]1O[C@H](n2cnc3c(Cl)nc(Cl)nc32)[C@@H](F)[C@@H]1F)c1ccccc1 — pEC50 (Hepatitis C virus; viral replication, inhibitor; Huh-7; replicon): > 5.00
CC(=O)OC[C@@]1(C)[C@H]2CC[C@@H]3CN(Cc4cccc(Cl)c4)[C@@H](C4=CCOC4=O)C[C@H]3[C@]2(C)CC[C@H]1OC(C)=O — inhibition (unidentified human coronavirus; cytopathic effect; MRC5; 25 µM, 72 h): 116%
CCCCOC(=O)N[C@H](C(=O)N1CCC[C@H]1C(=O)Nc1cccc(C#CC#Cc2cccc(NC(=O)[C@@H]3CCCN3C(=O)[C@@H](NC(=O)OCCCC)[C@@H](C)CC)c2)c1)[C@H](C)CC — pEC50 (Hepatitis C virus; viral replication, inhibitor, luciferase; Huh-5-2, GETYPE1B; 72 h, replicon): < 5.00
N#CC(=Cc1cn(-c2ccccc2)nc1-c1ccccc1)C1=NC(=O)CS1 — MBC (Acinetobacter baumannii; microbial killing, broth dilution): 0.5 µg/mL (≈ 1.35 µM)
COc1nc(Cl)nc2c1ncn2[C@@H]1O[C@H](CO)[C@@H](F)[C@@H]1F — EC90 (Hepatitis C virus; viral replication, inhibitor; Huh-7; replicon): > 10 µM
CCOC(=O)N[C@H](C(=O)N1CCC[C@H]1C(=O)Nc1cccc(C#CC#Cc2cccc(NC(=O)[C@@H]3CCCN3C(=O)[C@@H](NC(=O)OCC)C(C)C)c2)c1)C(C)C — pEC50 (Hepatitis C virus; viral replication, inhibitor, luciferase; Huh-5-2, GETYPE1B; 72 h, replicon): 6.35
Cc1ccc(-c2nn(-c3ccccc3)cc2C=C(C#N)C2=NC(=O)CS2)cc1 — inhibition zone (Acinetobacter baumannii; microbial growth, well diffusion; 100000 µg/mL): 20 mm
[N-]=[N+]=Nc1nc(N=[N+]=[N-])c2ncn([C@@H]3O[C@H](COC(=O)c4ccccc4)[C@@H](F)[C@@H]3F)c2n1 — EC90 (Hepatitis C virus; viral replication, inhibitor; Huh-7; replicon): > 10 µM
CCCCCCC/C=C/C(=O)N1C(=O)/C(=C(\O)C2CCNCC2)C(=O)C1CC(C)C (stereo not shown) — MIC (Proteus mirabilis; microbial growth; ATCC25933): 200 µg/mL (≈ 478 µM)
Cc1ccc(C(=O)CNc2nc(NS(=O)(=O)c3ccccc3)ncc2-c2nc3ccccc3s2)cc1 — IC50 (Enterovirus B; plaque formation; BGM, B4): 90 µg/mL
CCCCCCC/C=C/C(=O)N1CC(=O)/C(=C(\C)O)C1=O — MIC (Proteus mirabilis; microbial growth; ATCC25933): > 200 µg/mL
C[C@@]12COCO[C@@H]1CC[C@]1(C)[C@@H]2CC[C@@H]2CN(Cc3ccccc3)[C@@H](C3=CCOC3=O)C[C@H]21 — inhibition (unidentified human coronavirus; cytopathic effect; MRC5; 25 µM, 72 h): 9.5%
Cc1ccc(S(=O)(=O)Nc2ncc(-c3nc4ccccc4s3)c(N)n2)cc1 — IC50 (Enterovirus B; plaque formation; BGM, B4): 110 µg/mL
CCCCCCC/C=C/C(=O)N1C(=O)/C(=C(/C)O)C(=O)C1CCCCN (stereo not shown) — MIC (Proteus mirabilis; microbial growth; ATCC25933): > 200 µg/mL
CO[C@@H](C(N)=O)[C@H](NC(=O)c1ccc(NC(=O)c2ccc(C#N)cc2)cc1)C(=O)Nc1ccc(C(=O)Nc2ccc(C(=O)Nc3ccc(C(=O)O)cc3)c(O)c2OC(C)C)cc1 — MIC (Proteus mirabilis; microbial growth; DSM4479): 4 µg/mL (≈ 4.75 µM)
COC(=O)N[C@H](C(=O)N1CCC[C@H]1C(=O)Nc1ccc(C#CC#Cc2ccc(NC(=O)[C@@H]3CCCN3C(=O)[C@@H](NC(=O)OC)C(C)C)cc2)cc1)C(C)C — pEC50 (Hepatitis C virus; viral replication, inhibitor, luciferase; Huh-5-2, GETYPE1B; 72 h, replicon): 8.00
Oc1ccc(/C=C/c2cc(O)cc(O)c2)cc1 — pIC50 (Leishmania tarentolae; parasite growth, resazurin; 48 h, promastigote): 4.10
O=C(Nc1ccccc1-c1ccc(F)c(F)c1)c1nccnc1C(F)(F)F — EC50 (Colletotrichum orbiculare; microbial growth): > 100 µg/mL
C[C@]1(CO)[C@H]2CC[C@@H]3CN(Cc4ccc(F)c(Cl)c4)[C@@H](C4=CCOC4=O)C[C@H]3[C@]2(C)CC[C@H]1O — inhibition (unidentified human coronavirus; cytopathic effect; MRC5; 25 µM, 72 h): 20%
COC(=O)N[C@H](C(=O)N1CCC[C@H]1C(=O)Nc1cccc(C#CC#Cc2cccc(NC(=O)[C@@H]3CCCN3C(=O)[C@@H](NC(=O)OC)C(C)C)c2)c1)C(C)C — pEC50 (Hepatitis C virus; viral replication, inhibitor, luciferase; Huh-5-2, GETYPE1B; 72 h, replicon): 9.92
CC(=O)OC[C@@]1(C)[C@H]2CC[C@@H]3CN(Cc4ccc(O)cc4)[C@@H](C4=CCOC4=O)C[C@H]3[C@]2(C)CC[C@H]1OC(C)=O — inhibition (unidentified human coronavirus; cytopathic effect; MRC5; 25 µM, 72 h): 50.4%
CCOC(=O)N[C@H](CC(C)C)C(=O)N1CCC[C@@H]1C(=O)Nc1cccc(C#CC#Cc2cccc(NC(=O)[C@H]3CCCN3C(=O)[C@@H](CC(C)C)NC(=O)OCC)c2)c1 — pEC50 (Hepatitis C virus; viral replication, inhibitor, luciferase; Huh-5-2, GETYPE1B; 72 h, replicon): 6.39
CCCCCCC/C=C/C(=O)N1C(=O)/C(=C(/C)O)C(=O)C1CCC(=O)O (stereo not shown) — MIC (Proteus mirabilis; microbial growth; ATCC25933): > 200 µg/mL
CC(C)Oc1c(NC(=O)c2ccc(NC(=O)c3ccc(NC(=O)[C@H](CC(N)=O)NC(=O)c4ccc(NC(=O)c5ccc(C#N)cn5)cc4)cc3)c(OC(C)C)c2O)ccc(C(=O)O)c1O — MIC (Proteus mirabilis; microbial growth; DSM4479): 8 µg/mL (≈ 9.02 µM)
